According to ChEMBL document CHEMBL1629563, “Pharmacokinetic and safety evaluation of BILR 355, a second-generation nonnucleoside reverse transcriptase inhibitor, in healthy volunteers” (Antimicrob Agents Chemother, 2008):

Tests used:
[1] = Mean residence time in healthy human at 75 mg, po administered as single dose coadministered with 100 mg of ritonavir; type: ADME, organism-based; conditions: in vivo
[2] = AUC (0 to infinity) in healthy human at 12.5 mg, po administered as single dose; type: ADME, organism-based; design: dose 12.5 mg, route oral, time infinity; conditions: plasma
Outline: (§1)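 Healthy male volunteers, six active plus two placebo per dose group, single oral dose in PEG solution with 200 ml water after overnight fast; breakfast 60 to 90 min post-dose. EDTA plasma sampled predose to 144 h. Assayed by validated LC-MS/MS after protein precipitation. Noncompartmental analysis, AUC by linear up/log down trapezoidal rule; Vss = CL/F·(MRTp.o. − 1/Ka).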

[3] = Tmax in healthy human at 50 mg, po administered as single dose; type: ADME, organism-based; conditions: in vivo
[4] = Half life in healthy human at 87.5 mg, po administered as single dose coadministered with 100 mg of ritonavir; type: ADME, organism-based; conditions: in vivo
[5] = AUC (0 to last) in healthy human at 12.5 mg, po administered as single dose; type: ADME, organism-based; design: dose 12.5 mg, route oral, time 0 - last; conditions: plasma; outline: as §1
[6] = Drug excretion in healthy human urine assessed as unchanged drug at 5 mg, po administered as single dose by high-pressure liquid chromatography-tandem mass spectrometry/mass spectrometry method; type: ADME, organism-based; conditions: read-out: Drug uptake
Outline: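 Urine was collected by weight after one oral dose of BILR 355 in PEG solution in fasted healthy males. Intervals were predose blank, 0-6, 6-24 and 24-72 h, with the bladder voided before each. Aliquots were stored at −20°C and assayed by LC-MS/MS. fe = amount of unchanged drug excreted (Ae) as a percentage of the administered dose.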

[7] = Renal clearance in healthy human at 25 mg, po administered as single dose coadministered with 100 mg of ritonavir by high-pressure liquid chromatography-tandem mass spectrometry/mass spectrometry method; type: ADME, organism-based, Kidney; conditions: in vivo, read-out: CL_renal (converted)
[8] = Mean residence time in high fat fed healthy human at 50 mg, po administered as single dose coadministered with 100 mg of ritonavir; type: ADME, organism-based; conditions: in vivo
[9] = test system: Homo sapiens; test: Toxicity in healthy human assessed as occurrence of abdominal pain at 75 mg, po administered as single dose relative to control; type: organism-based, Abdomen; conditions: in vivo
[10] = test system: Homo sapiens; test: Toxicity in healthy human assessed as occurrence of increase in alanine aminotransferase level at 1 mg, po administered as single dose relative to control; type: organism-based; conditions: in vivo
[11] = Tmax in healthy human at 75 mg, po administered as single dose coadministered with 100 mg of ritonavir; type: ADME, organism-based; conditions: in vivo
[12] = test system: Homo sapiens; test: Toxicity in healthy human assessed as occurrence of abdominal pain at 12.5 mg, po administered as single dose relative to control; type: organism-based, Abdomen; conditions: in vivo
[13] = test system: Homo sapiens; test: Toxicity in healthy human assessed as occurrence of increase in alanine aminotransferase level at 25 mg, po administered as single dose relative to control; type: organism-based; conditions: in vivo
[14] = Mean residence time in healthy human at 100 mg, po administered as single dose; type: ADME, organism-based; conditions: in vivo
[15] = AUC (0 to infinity) in healthy human at 25 mg, po administered as single dose; type: ADME, organism-based; design: dose 25 mg, route oral, time infinity; conditions: plasma; outline: as §1
[16] = Cmax in healthy human at 87.5 mg, po administered as single dose coadministered with 100 mg of ritonavir by high-pressure liquid chromatography-tandem mass spectrometry/mass spectrometry method; type: ADME, organism-based; design: dose 87.5 mg, route oral; conditions: in vivo
Outline: (§2)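 Healthy male volunteers, fasted overnight, got one oral dose of BILR 355 in PEG solution with 200 ml water. Ritonavir 100 mg was given 10 h before and again with the dose. Plasma was sampled (EDTA) from predose to 144 h and assayed by validated LC-MS/MS. Cmax and Vz/F came from noncompartmental analysis. Vss/F = CL/F·(MRTp.o. − 1/Ka), with Ka from compartmental modelling.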

[17] = AUC (0 to last) in healthy human at 37.5 mg, po administered as single dose coadministered with 100 mg of ritonavir; type: ADME, organism-based; design: dose 37.5 mg, route oral, time 0 - last; conditions: plasma
Outline: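 Healthy male volunteers, fasted. Ritonavir 100 mg given 10 h before and again together with single oral BILR 355 in PEG solution. EDTA plasma sampled predose to 144 h. LC-MS/MS assay after protein precipitation. Noncompartmental analysis, AUC by linear up/log down trapezoidal rule; Vss = CL/F·(MRTp.o. − 1/Ka).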

[18] = Drug excretion in healthy human urine assessed as unchanged drug at 87.5 mg, po administered as single dose coadministered with 100 mg of ritonavir by high-pressure liquid chromatography-tandem mass spectrometry/mass spectrometry method; type: ADME, organism-based; conditions: read-out: Drug uptake
Outline: (§3)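 Ritonavir 100 mg was given 10 h before and with one oral dose of BILR 355 in PEG solution. Urine was collected by weight as predose blank, then 0-6, 6-24 and 24-72 h, stored at −20°C and assayed by LC-MS/MS. fe = unchanged drug excreted (Ae) as a percentage of dose. Line 50: high-fat breakfast 30 min before dosing.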

[19] = Apparent volume of distribution in terminal phase in healthy human at 87.5 mg, po administered as single dose coadministered with 100 mg of ritonavir; type: ADME, organism-based; conditions: in vivo, read-out: Vz/F; outline: as §2
[20] = test system: Homo sapiens; test: Toxicity in healthy human assessed as occurrence of frequent bowel movements at 50 mg, po administered as single dose relative to control; type: organism-based; conditions: in vivo
[21] = test system: Homo sapiens; test: Toxicity in healthy human assessed as occurrence of migraine at 1 mg, po administered as single dose relative to control; type: organism-based; conditions: in vivo
[22] = Renal clearance in healthy human at 12.5 mg, po administered as single dose coadministered with 100 mg of ritonavir by high-pressure liquid chromatography-tandem mass spectrometry/mass spectrometry method; type: ADME, organism-based, Kidney; conditions: in vivo, read-out: CL_renal (converted)
[23] = test system: Homo sapiens; test: Toxicity in healthy human assessed as occurrence of constipation at 1 mg, po administered as single dose relative to control; type: organism-based; conditions: in vivo
[24] = Renal clearance in healthy human at 62.5 mg, po administered as single dose coadministered with 100 mg of ritonavir by high-pressure liquid chromatography-tandem mass spectrometry/mass spectrometry method; type: ADME, organism-based, Kidney; conditions: in vivo, read-out: CL_renal (converted)
[25] = Tmax in healthy human at 25 mg, po administered as single dose; type: ADME, organism-based; conditions: in vivo
[26] = Drug excretion in healthy human urine assessed as unchanged drug at 25 mg, po administered as single dose coadministered with 100 mg of ritonavir by high-pressure liquid chromatography-tandem mass spectrometry/mass spectrometry method; type: ADME, organism-based; conditions: read-out: Drug uptake; outline: as §3
[27] = Cmax in high fat fed healthy human at 50 mg, po administered as single dose coadministered with 100 mg of ritonavir by high-pressure liquid chromatography-tandem mass spectrometry/mass spectrometry method; type: ADME, organism-based; design: dose 50 mg, route oral; conditions: in vivo
Outline: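 Fed cohort: healthy males ate an FDA-recipe high-fat breakfast (about 150/250/500-600 cal from protein/carbohydrate/fat) 30 min before a 50 mg oral dose of BILR 355 in PEG solution. Ritonavir 100 mg was given 10 h before and with the dose. Plasma was sampled over 144 h and assayed by LC-MS/MS. Noncompartmental analysis gave Cmax and Vz/F. Vss/F = CL/F·(MRTp.o. − 1/Ka).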

[28] = Drug excretion in healthy human urine assessed as unchanged drug at 75 mg, po administered as single dose coadministered with 100 mg of ritonavir by high-pressure liquid chromatography-tandem mass spectrometry/mass spectrometry method; type: ADME, organism-based; conditions: read-out: Drug uptake; outline: as §3
[29] = test system: Homo sapiens; test: Toxicity in healthy human assessed as occurrence of frequent bowel movements at 1 mg, po administered as single dose relative to control; type: organism-based; conditions: in vivo
[30] = Apparent volume of distribution at steady state in healthy human at 100 mg, po administered as single dose; type: ADME, organism-based; conditions: in vivo, read-out: Vss/F; outline: as §1

MRT [1]: 17.4 h | AUC(0-inf) [2]: 71.8 ng·h/mL | Tmax [3]: 0.667 h | half-life [4]: 9.61 h | AUC(0-t) [5]: 56.2 ng·h/mL | dose excreted [6]: 0.172% | CL renal [7]: 6.5 mL/min | MRT [8]: 18.7 h | Tmax [11]: 1.63 h | MRT [14]: 2.23 h | AUC(0-inf) [15]: 142 ng·h/mL | Cmax [16]: 838 ng/mL | AUC(0-t) [17]: 5800 ng·h/mL | dose excreted [18]: 5.96% | Vd/F [19]: 114 L | CL renal [22]: 7.3 mL/min | CL renal [24]: 7.17 mL/min | Tmax [25]: 0.833 h | dose excreted [26]: 6.62% | Cmax [27]: 430 ng/mL | dose excreted [28]: 5.44% | Vd/F [30]: 163 L
SMILES: CCN1c2ncc(CCOc3cc[n+]([O-])c4ccccc34)cc2C(=O)N(C)c2cccnc21 [BILR 355]
Activity [9]: 16.7% | Activity [10]: 0% | Activity [12]: 0% | Activity [13]: 0% | Activity [20]: 0% | Activity [21]: 0% | Activity [23]: 0% | Activity [29]: 0%
